Laboratory results as given in BindingDB's records for doi:10.1016/j.bmcl.2019.126908 (University of California Davis, 2020).

Target: T1, Bifunctional epoxide hydrolase 2 (Homo sapiens, UniProt P34913)
T1 sequence (P34913 whole entry): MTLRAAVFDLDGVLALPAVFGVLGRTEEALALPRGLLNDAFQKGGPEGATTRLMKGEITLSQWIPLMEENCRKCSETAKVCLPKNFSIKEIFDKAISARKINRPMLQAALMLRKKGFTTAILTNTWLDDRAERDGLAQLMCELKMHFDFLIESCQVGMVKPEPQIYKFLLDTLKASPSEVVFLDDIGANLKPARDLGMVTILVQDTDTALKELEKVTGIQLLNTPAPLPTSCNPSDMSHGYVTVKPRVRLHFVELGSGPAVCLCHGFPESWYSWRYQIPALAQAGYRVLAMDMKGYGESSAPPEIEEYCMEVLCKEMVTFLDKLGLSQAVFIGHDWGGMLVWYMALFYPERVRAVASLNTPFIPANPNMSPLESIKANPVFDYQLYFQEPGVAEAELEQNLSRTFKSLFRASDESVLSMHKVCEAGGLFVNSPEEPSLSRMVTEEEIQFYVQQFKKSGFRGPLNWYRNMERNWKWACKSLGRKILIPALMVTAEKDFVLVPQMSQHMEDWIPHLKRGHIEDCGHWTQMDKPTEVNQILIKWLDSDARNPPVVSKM
Assay: Inhibition of human soluble epoxide hydrolase by kinetic fluorescent assay
How it was run: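 Kinetic fluorescent read-out; each value is the mean of three separate experiments.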

| Compound | IC50 |
| --- | --- |
| CC(NC(=O)Nc1ccccc1F)C12CC3CC(CC(C3)C1)C2 (configuration not stated) | 56 nM |
| O=C(Nc1ccc(C23CC4CC(CC(C4)C2)C3)cc1)Nc1ccccc1F | 94 nM |
